# Measured values taken from ChEMBL document CHEMBL1152649, “Synthesis, cytotoxicity and human telomerase inhibition activities of a series of 1,2-heteroannelated anthraquinones and anthra[1,2-d]imidazole-6,11-dione homologues” (2009).
# Activity calls are given as the source filed them. The rule behind the calls is not given here.
# Key:
# MDA-MB-231 = test: Antiproliferative activity against human MDA-MB-231 cells assessed as cell growth at 10 uM; format: functional; conditions: read-out: Activity
# Summary of the method: (§1)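 NCI 60 cell line panel, single-dose screen (10^-5 M) run by the developmental therapeutics program protocol. Results are given as growth percent of treated cells relative to untreated control cells for each line.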
# [1] = target: Telomerase reverse transcriptase (Homo sapiens) (UniProt O14746); test: Inhibition of TERT in human H1299 cells assessed as residual transcriptional activity at 100 uM after 24 hrs by SEAP reporter gene assay; values are per cent of control
# Chain of Telomerase reverse transcriptase (Homo sapiens) (O14746 whole entry): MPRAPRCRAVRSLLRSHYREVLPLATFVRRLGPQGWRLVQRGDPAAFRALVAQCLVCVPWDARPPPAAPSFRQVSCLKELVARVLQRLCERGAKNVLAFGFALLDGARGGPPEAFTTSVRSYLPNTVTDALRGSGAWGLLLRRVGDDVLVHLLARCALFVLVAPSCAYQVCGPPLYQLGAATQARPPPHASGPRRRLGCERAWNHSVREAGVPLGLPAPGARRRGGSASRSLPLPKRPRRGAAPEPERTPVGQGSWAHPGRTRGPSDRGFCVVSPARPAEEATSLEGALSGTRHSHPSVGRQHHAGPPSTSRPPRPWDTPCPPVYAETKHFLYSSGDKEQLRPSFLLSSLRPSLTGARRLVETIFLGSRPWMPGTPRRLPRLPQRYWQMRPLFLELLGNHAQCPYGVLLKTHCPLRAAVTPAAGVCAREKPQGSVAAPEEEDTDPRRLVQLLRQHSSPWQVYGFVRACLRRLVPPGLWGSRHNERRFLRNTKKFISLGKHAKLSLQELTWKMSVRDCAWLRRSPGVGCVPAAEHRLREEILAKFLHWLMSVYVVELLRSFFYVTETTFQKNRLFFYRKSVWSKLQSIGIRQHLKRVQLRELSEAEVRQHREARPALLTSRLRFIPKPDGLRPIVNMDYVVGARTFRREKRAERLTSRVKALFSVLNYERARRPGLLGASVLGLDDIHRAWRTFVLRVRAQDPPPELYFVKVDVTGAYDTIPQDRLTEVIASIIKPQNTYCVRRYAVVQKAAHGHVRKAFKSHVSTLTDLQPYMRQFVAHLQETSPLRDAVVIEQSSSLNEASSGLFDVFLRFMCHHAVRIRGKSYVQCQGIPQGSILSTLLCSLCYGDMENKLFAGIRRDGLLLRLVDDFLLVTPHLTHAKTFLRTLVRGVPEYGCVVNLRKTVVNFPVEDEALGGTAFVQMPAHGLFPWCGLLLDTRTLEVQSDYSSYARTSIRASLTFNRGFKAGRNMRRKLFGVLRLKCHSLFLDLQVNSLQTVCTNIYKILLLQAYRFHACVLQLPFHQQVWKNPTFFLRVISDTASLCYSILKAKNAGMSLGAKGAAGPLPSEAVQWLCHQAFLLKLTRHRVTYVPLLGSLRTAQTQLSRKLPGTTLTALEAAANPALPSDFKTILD
# LOX IMVI = test: Antiproliferative activity against human LOXIMVI cells assessed as cell growth at 10 uM; format: functional; conditions: read-out: Activity; summary of the method: as §1
# A549 = test: Antiproliferative activity against human A549 cells assessed as cell growth at 10 uM; format: functional; conditions: read-out: Activity; summary of the method: as §1
# HCC 2998 = test: Antiproliferative activity against human HCC2998 cells assessed as cell growth at 10 uM; format: functional; conditions: read-out: Activity; summary of the method: as §1
# NCI-H322M = test: Antiproliferative activity against human NCI-H322M cells assessed as cell growth at 10 uM; format: functional; conditions: read-out: Activity; summary of the method: as §1
# HOP-92 = test: Antiproliferative activity against human HOP92 cells assessed as cell growth at 10 uM; format: functional; conditions: read-out: Activity; summary of the method: as §1
# TK-10 = test: Antiproliferative activity against human TK10 cells assessed as cell growth at 10 uM; format: functional; conditions: read-out: Activity
# Summary of the method: (§2)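 NCI 60 cell line panel, single dose (10^-5 M), run per the Developmental Therapeutics Program protocol (one dose mean graph). Each result is the growth percentage of treated cells relative to untreated control cells.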
# ACHN = test: Antiproliferative activity against human ACHN cells assessed as cell growth at 10 uM; format: functional; conditions: read-out: Activity; summary of the method: as §1
# NCI-H460 = test: Antiproliferative activity against human NCI-H460 cells assessed as cell growth at 10 uM; format: functional; conditions: read-out: Activity; summary of the method: as §1
# OVCAR-8 = test: Antiproliferative activity against human OVCAR8 cells assessed as cell growth at 10 uM; format: functional; conditions: read-out: Activity; summary of the method: as §1
# KM12 = test: Antiproliferative activity against human KM12 cells assessed as cell growth at 10 uM; format: functional; conditions: read-out: Activity; summary of the method: as §1
# MCF7 = test: Antiproliferative activity against human MCF7 cells assessed as cell growth at 10 uM; format: functional; conditions: read-out: Activity; summary of the method: as §1
# UO-31 = test: Antiproliferative activity against human UO31 cells assessed as cell growth at 10 uM; format: functional; conditions: read-out: Activity; summary of the method: as §2
# [2] = target: Telomerase reverse transcriptase (Homo sapiens) (UniProt O14746); test: Inhibition of telomerase in human H1299 cells up to 100 uM by TRAP assay; format: cell-based
# Summary of the method: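 PCR-based telomeric repeat amplification protocol (TRAP). The telomerase source was total lysate of H1299 lung cancer cells, with protein measured against BSA standards. Controls were extract without inhibitor and RNase A-treated extract.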
# [3] = Antiproliferative activity against human RPMI8266 cells assessed as cell growth at 10 uM; format: functional; conditions: read-out: Activity; summary of the method: as §1
# MDA-MB-468 = test: Antiproliferative activity against human MDA-MB-468 cells assessed as cell growth at 10 uM; format: functional; conditions: read-out: Activity; summary of the method: as §1
Structure (SMILES),growth at 10 µM (MDA-MB-231) [%],residual activity [1] [%],growth at 10 µM (LOX IMVI) [%],growth at 10 µM (A549) [%],growth at 10 µM (HCC 2998) [%],growth at 10 µM (NCI-H322M) [%],growth at 10 µM (HOP-92) [%],growth at 10 µM (TK-10) [%],growth at 10 µM (ACHN) [%],growth at 10 µM (NCI-H460) [%],growth at 10 µM (OVCAR-8) [%],growth at 10 µM (KM12) [%],growth at 10 µM (MCF7) [%],growth at 10 µM (UO-31) [%],inhibition [2],growth at 10 µM [3] [%],growth at 10 µM (MDA-MB-468) [%]
O=C1c2ccccc2C(=O)c2c1ccc1nc(-c3ccccc3)[nH]c21,81.4,10,79.7,79,105,77.4,50.7,82,71.9,86.2,91,75.5,51.8,57.6,inactive,61.1,–
CC1(C)Nc2ccc3c(c2N1)C(=O)c1ccccc1C3=O,72.9,9,61.9,94.6,137,79.7,5.1,62.4,50.2,71.5,90.2,51.5,83.6,30.6,inactive,99.9,77.2
COc1cc(-c2nc3ccc4c(c3[nH]2)C(=O)c2ccccc2C4=O)ccc1O,87.9,8,109,97.9,103,107,120,174,100,90.1,93.4,113,57.5,80.7,inactive,81,–
O=C1c2ccccc2C(=O)c2c1ccc1nc(-c3ccc4c(c3)OCO4)[nH]c21,107,34,99.6,102,85.7,150,65.3,–,104,109,96.5,97.8,46.5,73.4,inactive,96.2,96.4
N#Cc1ccc(-c2nc3ccc4c(c3[nH]2)C(=O)c2ccccc2C4=O)cc1,87.1,30,101,106,74.7,127,56.2,180,111,105,98.9,98.6,62.7,80.4,inactive,114,95
